Assay results taken from ChEMBL document CHEMBL5712071, “BET bromodomain protein inhibition is a therapeutic option for medulloblastoma” (Oncotarget, 2013).
Activity calls are given as the source filed them. No cut-off for these calls is given here.

Key:
HD-MB03 [1] = assay: Induction of apoptosis in human HD-MB03 cells assessed as increase in population of cells in sub-G1 phase at 500 nM incubated for 72 hrs by flow cytometry; format: functional, cell-based
Method in brief: (§1)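 PI flow cytometry: cells seeded in triplicate, adhered 24h, then exposed to 500 nM JQ1 or DMSO control (methods give 48h culture, legend gives 72h). Harvested by trypsin, washed 3 times in PBS, stained with propidium iodide 15 min, DNA content read by flow cytometry. Sub-G1 fraction taken as apoptotic. Experiments repeated at least 3 times.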

D341 cell line [2] = assay: Anti-proliferative activity against human D341 cells assessed as reduction in cell viability incubated for 48 hrs by MTT assay; format: functional, cell-based; conditions: D341, 48 h
Method in brief: (§2)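 Cells seeded in triplicate at 2 × 10^3 per well and allowed to adhere for 24h. JQ1 was given as serial dilutions in full medium, 1nM-6µM, from a 10 mM DMSO stock. Viability was read by MTT at each time point and IC50 derived from dose-response curves. Culture media were RPMI 1640/10% FCS for HD-MB3 (plus 1% NEAA), ONS-76, Daoy and UW-228, and EMEM/10% FCS for D-283 and D-341.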

[3] = molecular target: Bromodomain-containing protein 4 (Homo sapiens) (UniProt O60885); conditions: HD-MB03, dose 500.0 nM, time 72.0 hrs
UW228 [4] = assay: Induction of apoptosis in human UW228 cells assessed as increase in population of cells in sub-G1 phase at 500 nM incubated for 72 hrs by flow cytometry; format: functional, cell-based; method in brief: as §1
D283 Med [5] = assay: Induction of apoptosis in human D283 cells assessed as increase in population of cells in G1 phase at 500 nM incubated for 72 hrs by ELISA; format: functional, cell-based
HD-MB03 [6] = assay: Induction of apoptosis in human HD-MB03 cells assessed as increase in population of cells in G1 phase at 500 nM incubated for 72 hrs by ELISA; format: functional, cell-based
Daoy [7] = assay: Anti-proliferative activity against human Daoy cells assessed as reduction in cell viability incubated for 96 hrs by MTT assay; format: functional, cell-based; method in brief: as §2
D283 Med [8] = assay: Induction of apoptosis in human D283 cells assessed as increase in population of cells in G1 phase at 500 nM incubated for 72 hrs by flow cytometry; format: functional, cell-based
Method in brief: (§3)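 Cells were cultured with 500 nM JQ1 or DMSO control, trypsinised and washed 3 times in PBS. DNA was stained with propidium iodide for 15 min and DNA content analysed by flow cytometry to give G1 and sub-G1 fractions.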

D341 cell line [9] = assay: Induction of apoptosis in human D341 cells assessed as increase in population of cells in sub-G1 phase at 500 nM incubated for 72 hrs by ELISA; format: functional, cell-based
[10] = molecular target: Bromodomain-containing protein 4 (Homo sapiens) (UniProt O60885); conditions: UW228, dose 500.0 nM, time 24.0 hrs
Daoy [11] = assay: Anti-proliferative activity against human Daoy cells assessed as reduction in cell viability incubated for 48 hrs by MTT assay; format: functional, cell-based; method in brief: as §2
ONS-76 [12] = assay: Anti-proliferative activity against human ONS-76 cells assessed as reduction in cell viability incubated for 96 hrs by MTT assay; format: functional, cell-based; conditions: ONS-76, 96 h; method in brief: as §2
[13] = molecular target: Bromodomain-containing protein 4 (Homo sapiens) (UniProt O60885); conditions: D283 Med, dose 500.0 nM, time 24.0 hrs
ONS-76 [14] = assay: Anti-proliferative activity against human ONS-76 cells assessed as reduction in cell viability incubated for 48 hrs by MTT assay; format: functional, cell-based; conditions: ONS-76, 48 h; method in brief: as §2
D283 Med [15] = assay: Anti-proliferative activity against human D283 cells assessed as reduction in cell viability incubated for 96 hrs by MTT assay; format: functional, cell-based; method in brief: as §2
HD-MB03 [16] = assay: Antitumor activity against human HD-MB03 cells xenografted in female athymic (nu/nu) mouse assessed as increase in mouse survival time at 50 mg/kg, ip for 28 days relative to untreated control; format: functional, organism-based; conditions: time 28.0 day
Method in brief: (§4)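 Female athymic nu/nu mice, 4 weeks old, received 2 × 10^7 HD-MB3 cells in Matrigel subcutaneously in the left flank. At 150–200 mm3 they were randomised, n=7 per group, to JQ1 50 mg/kg ip daily or vehicle for 28 days or until tumours exceeded 1000 mm3. Calipers were used, with volume = (breadth × length × height)/2. Time to 1000 mm3 was analysed by Kaplan-Meier.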

UW228 [17] = assay: Anti-proliferative activity against human UW228 cells assessed as reduction in cell viability incubated for 120 hrs by MTT assay; format: functional, cell-based; conditions: UW228, 120 h; method in brief: as §2
D283 Med [18] = assay: Induction of apoptosis in human D283 cells assessed as increase in population of cells in sub-G1 phase at 500 nM incubated for 72 hrs by flow cytometry; format: functional, cell-based; method in brief: as §3
HD-MB03 [19] = assay: Anti-proliferative activity against human HD-MB03 cells assessed as reduction in cell viability incubated for 72 hrs by MTT assay; format: functional, cell-based; conditions: HD-MB03, 72 h; method in brief: as §2
ONS-76 [20] = assay: Induction of apoptosis in human ONS-76 cells assessed as increase in population of cells in G1 phase at 500 nM incubated for 72 hrs by ELISA; format: functional, cell-based
HD-MB03 [21] = assay: Inhibition of BRD4 female athymic (nu/nu) mouse xenografted with human HD-MB03 cells as reduction in MYC mRNA expression in tumor at 50 mg/kg, ip administered at 0, 12, 24 and 36 hrs over 2-day course by RT-PCR analysis; format: functional, organism-based
Method in brief: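 Same flank HD-MB3 xenografts in female nu/nu mice. Given 4 i.p. doses of JQ1 50 mg/kg (or DMSO) at 0, 12, 24 and 36h; tumours excised 4h after the last dose and snap-frozen. MYC measured by RT-PCR (mean ± S.D.) or western blot with β-actin loading control, 3 tumours per group.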

[22] = molecular target: Bromodomain-containing protein 4 (Homo sapiens) (UniProt O60885); conditions: Daoy, dose 500.0 nM, time 72.0 hrs
UW228 [23] = assay: Anti-proliferative activity against human UW228 cells assessed as reduction in cell viability incubated for 96 hrs by MTT assay; format: functional, cell-based; conditions: UW228, 96 h; method in brief: as §2
HD-MB03 [24] = assay: Antitumor activity against human HD-MB03 cells xenografted in female athymic (nu/nu) mouse assessed as delay in time required for tumor growth to an average of 1000 mm3 at 50 mg/kg, ip for 28 days relative to untreated control; format: functional; conditions: time 28 day; method in brief: as §4
[25] = molecular target: Bromodomain-containing protein 4 (Homo sapiens) (UniProt O60885); conditions: D283 Med, dose 500.0 nM, time 72.0 hrs
D283 Med [26] = assay: Anti-proliferative activity against human D283 cells assessed as reduction in cell viability incubated for 120 hrs by MTT assay; format: functional, cell-based; method in brief: as §2
ONS-76 [27] = assay: Induction of apoptosis in human ONS-76 cells assessed as increase in population of cells in sub-G1 phase at 500 nM incubated for 72 hrs by flow cytometry; format: functional, cell-based; method in brief: as §1
D341 cell line [28] = assay: Antiproliferative activity against human D341 cells at 500 nM incubated for 72 hrs by BrdU ELISA method; format: functional, cell-based
Method in brief: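 Cells seeded in triplicate at 2 × 10^3 per well with 24h adherence, then treated with 500 nM JQ1 or DMSO control for 72h. Proliferation was measured by BrdU incorporation ELISA. Experiments were run independently at least 3 times.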

In the case of `Cc1sc2c(c1C)C(c1ccc(Cl)cc1)=N[C@@H](CC(=O)OC(C)(C)C)c1nnc(C)n1-2`, the Activity (HD-MB03 [1]) is reported as “Active”, the IC50 (D341 cell line [2]) is reported as 924 nM and the inhibition [3] is reported as “Active”. For the same compound, the Activity (UW228 [4]) was “Active”, the Activity (D283 Med [5]) was “Active” and the Activity (HD-MB03 [6]) was “Active”. For the same compound, the IC50 (Daoy [7]) was greater than 1000 nM, the Activity (D283 Med [8]) was “Active” and the Activity (D341 cell line [9]) was “Active”. The inhibition [10] was “Active”, the IC50 (Daoy [11]) was greater than 1000 nM and the IC50 (ONS-76 [12]) was 175 nM. The inhibition [13] was “Active”, the IC50 (ONS-76 [14]) was 172 nM and the IC50 (D283 Med [15]) was 256 nM. The Activity (HD-MB03 [16]) was “Active”, the IC50 (UW228 [17]) was 897 nM and the Activity (D283 Med [18]) was “Active”. For the same compound, the IC50 (HD-MB03 [19]) was 78 nM, the Activity (ONS-76 [20]) was “Active” and the inhibition (HD-MB03 [21]) was “Active”. For the same compound, the inhibition [22] was “Active”, the IC50 (UW228 [23]) was greater than 1000 nM and the Time (HD-MB03 [24]) was 8 days. The inhibition [25] was “Active”, the IC50 (D283 Med [26]) was 316 nM and the Activity (ONS-76 [27]) was “Active”. The Activity (D341 cell line [28]) was “Active”.
